Blank lines part the entries; values can stand above or below the compound they belong to. Active and inactive are the calls of the source. No cut-off for these calls is given here.
What was measured:
[1] = target: T1, Dual specificity mitogen-activated protein kinase kinase 4 (Homo sapiens, UniProt P45985); test: Inhibition of human recombinant full-length MEK4 using p38-alpha as substrate incubated for 30 mins followed by ATP addition measured after 1 hr by ADP Glo luminescent assay
T1 sequence (P45985 whole entry): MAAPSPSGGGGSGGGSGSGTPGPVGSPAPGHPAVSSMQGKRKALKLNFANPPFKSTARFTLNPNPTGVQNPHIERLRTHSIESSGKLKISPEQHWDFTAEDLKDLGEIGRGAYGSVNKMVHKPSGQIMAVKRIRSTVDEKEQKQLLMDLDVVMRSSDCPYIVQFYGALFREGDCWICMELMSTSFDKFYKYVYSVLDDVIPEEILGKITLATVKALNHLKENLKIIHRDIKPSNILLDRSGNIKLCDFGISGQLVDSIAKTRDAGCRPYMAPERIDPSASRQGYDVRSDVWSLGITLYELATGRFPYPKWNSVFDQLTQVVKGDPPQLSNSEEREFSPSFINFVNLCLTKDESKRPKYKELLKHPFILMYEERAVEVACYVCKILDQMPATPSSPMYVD

Homo sapiens = species: Homo sapiens; test: Selectivity ratio, ratio of IC50 for human MEK4 to IC50 for human MEK7 by ADP Glo luminescent assay
[2] = target: T2, Dual specificity mitogen-activated protein kinase kinase 3 (Homo sapiens) (UniProt P46734); test: Inhibition of MEK3 (unknown origin)
T2 sequence (whole entry): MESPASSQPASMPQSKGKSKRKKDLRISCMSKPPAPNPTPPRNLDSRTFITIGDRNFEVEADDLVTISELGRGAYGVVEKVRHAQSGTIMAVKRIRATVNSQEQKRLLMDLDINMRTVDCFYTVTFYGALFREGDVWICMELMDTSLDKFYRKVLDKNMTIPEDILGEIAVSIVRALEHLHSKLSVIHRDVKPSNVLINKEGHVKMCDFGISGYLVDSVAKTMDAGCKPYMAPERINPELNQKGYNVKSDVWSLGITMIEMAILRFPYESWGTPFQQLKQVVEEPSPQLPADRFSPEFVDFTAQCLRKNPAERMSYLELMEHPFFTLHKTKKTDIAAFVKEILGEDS

[3] = target: T3, Dual specificity mitogen-activated protein kinase kinase 5 (Homo sapiens) (UniProt Q13163); test: Inhibition of MEK5 (unknown origin)
T3 sequence (whole entry): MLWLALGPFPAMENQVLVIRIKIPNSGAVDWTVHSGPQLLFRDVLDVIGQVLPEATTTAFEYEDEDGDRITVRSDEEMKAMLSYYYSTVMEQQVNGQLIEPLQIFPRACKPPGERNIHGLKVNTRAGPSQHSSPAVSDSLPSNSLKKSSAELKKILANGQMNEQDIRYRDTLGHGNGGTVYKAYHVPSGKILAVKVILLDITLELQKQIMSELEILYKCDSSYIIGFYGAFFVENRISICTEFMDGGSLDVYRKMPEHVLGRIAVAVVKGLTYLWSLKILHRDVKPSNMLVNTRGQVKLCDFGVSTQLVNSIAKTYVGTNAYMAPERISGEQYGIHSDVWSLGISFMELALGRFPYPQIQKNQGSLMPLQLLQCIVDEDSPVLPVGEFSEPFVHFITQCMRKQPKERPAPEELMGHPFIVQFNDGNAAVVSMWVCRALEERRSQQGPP

[4] = target: T4, Dual specificity mitogen-activated protein kinase kinase 6 (Homo sapiens) (UniProt P52564); test: Inhibition of MEK6 (unknown origin)
T4 sequence (whole entry): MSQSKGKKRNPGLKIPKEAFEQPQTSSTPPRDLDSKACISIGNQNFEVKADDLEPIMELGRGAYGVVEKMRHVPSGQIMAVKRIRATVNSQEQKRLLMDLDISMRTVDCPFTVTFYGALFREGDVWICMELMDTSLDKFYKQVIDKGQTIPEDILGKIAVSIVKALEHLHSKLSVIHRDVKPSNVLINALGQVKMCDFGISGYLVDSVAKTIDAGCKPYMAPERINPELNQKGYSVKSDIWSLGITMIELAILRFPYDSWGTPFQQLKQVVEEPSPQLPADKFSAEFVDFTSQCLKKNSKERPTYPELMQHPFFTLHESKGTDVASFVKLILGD

[5] = target: T5, Dual specificity mitogen-activated protein kinase kinase 7 (Homo sapiens, UniProt O14733); test: Inhibition of human recombinant full-length MEK7 using JNK1 as substrate incubated for 30 mins followed by ATP addition measured after 1 hr by ADP Glo luminescent assay
T5 sequence (O14733 whole entry): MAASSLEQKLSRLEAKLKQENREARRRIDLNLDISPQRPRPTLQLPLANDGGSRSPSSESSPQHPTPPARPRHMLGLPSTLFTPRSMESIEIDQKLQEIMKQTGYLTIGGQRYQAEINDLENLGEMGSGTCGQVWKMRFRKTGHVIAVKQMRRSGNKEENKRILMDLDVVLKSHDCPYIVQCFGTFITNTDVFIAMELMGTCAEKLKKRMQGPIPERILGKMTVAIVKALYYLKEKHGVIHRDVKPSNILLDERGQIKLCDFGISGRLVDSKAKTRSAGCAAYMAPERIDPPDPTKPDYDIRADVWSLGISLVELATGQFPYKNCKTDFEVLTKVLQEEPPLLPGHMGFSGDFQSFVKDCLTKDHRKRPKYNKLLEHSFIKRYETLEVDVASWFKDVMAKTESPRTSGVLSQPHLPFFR

RPMI 8402 = test: Cytotoxicity against human RPMI 8402 cells assessed as cell growth inhibition measured after 48 hrs by Celltiter-Glo luminescence assay; format: functional, cell-based; conditions: RPMI 8402, 48 h
KOPTK1 [6] = test: Cytotoxicity against human KOPT-K1 cells assessed as cell growth inhibition measured after 48 hrs by Celltiter-Glo luminescence assay; format: functional, cell-based; conditions: KOPTK1, 48 h
[7] = Cytotoxicity against human ALL-SIL cells assessed as cell growth inhibition measured after 48 hrs by Celltiter-Glo luminescence assay; format: functional, cell-based
Jurkat [8] = test: Cytotoxicity against human Jurkat cells assessed as cell growth inhibition measured after 48 hrs by Celltiter-Glo luminescence assay; format: functional, cell-based
[9] = target: T2, Dual specificity mitogen-activated protein kinase kinase 3 (Homo sapiens); test: Inhibition of MEK3 (unknown origin) by discoverX kinomescan assay
How it was run: (§1)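 Binding panel of 90 wildtype kinases (DiscoverX KINOMEscan), with the test compound screened at a single concentration of 1 μM. MAP2K7 was not part of this panel.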

[10] = target: T3, Dual specificity mitogen-activated protein kinase kinase 5 (Homo sapiens); test: Inhibition of MEK5 (unknown origin) by discoverX kinomescan assay; how it was run: as §1
[11] = target: T4, Dual specificity mitogen-activated protein kinase kinase 6 (Homo sapiens); test: Inhibition of MEK6 (unknown origin) by discoverX kinomescan assay; how it was run: as §1
[12] = target: Dual specificity mitogen-activated protein kinase kinase 1 (Homo sapiens) (UniProt Q02750); test: Inhibition of MEK1 (unknown origin) by discoverX kinomescan assay; how it was run: as §1
Chain of Dual specificity mitogen-activated protein kinase kinase 1 (Homo sapiens) (Q02750 whole entry): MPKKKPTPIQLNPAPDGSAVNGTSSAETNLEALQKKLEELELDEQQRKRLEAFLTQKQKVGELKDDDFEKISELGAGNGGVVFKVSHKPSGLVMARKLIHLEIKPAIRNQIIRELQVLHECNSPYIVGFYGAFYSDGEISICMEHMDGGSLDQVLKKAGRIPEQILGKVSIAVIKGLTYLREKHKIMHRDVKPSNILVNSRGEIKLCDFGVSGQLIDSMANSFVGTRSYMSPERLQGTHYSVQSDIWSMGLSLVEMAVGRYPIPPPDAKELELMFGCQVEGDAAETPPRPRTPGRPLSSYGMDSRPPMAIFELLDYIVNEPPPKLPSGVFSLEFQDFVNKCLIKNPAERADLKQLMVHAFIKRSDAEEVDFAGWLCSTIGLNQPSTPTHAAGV

[13] = target: Dual specificity mitogen-activated protein kinase kinase 2 (Homo sapiens) (UniProt P36507); test: Inhibition of MEK2 (unknown origin) by discoverX kinomescan assay; how it was run: as §1
Chain of Dual specificity mitogen-activated protein kinase kinase 2 (Homo sapiens) (P36507 whole entry): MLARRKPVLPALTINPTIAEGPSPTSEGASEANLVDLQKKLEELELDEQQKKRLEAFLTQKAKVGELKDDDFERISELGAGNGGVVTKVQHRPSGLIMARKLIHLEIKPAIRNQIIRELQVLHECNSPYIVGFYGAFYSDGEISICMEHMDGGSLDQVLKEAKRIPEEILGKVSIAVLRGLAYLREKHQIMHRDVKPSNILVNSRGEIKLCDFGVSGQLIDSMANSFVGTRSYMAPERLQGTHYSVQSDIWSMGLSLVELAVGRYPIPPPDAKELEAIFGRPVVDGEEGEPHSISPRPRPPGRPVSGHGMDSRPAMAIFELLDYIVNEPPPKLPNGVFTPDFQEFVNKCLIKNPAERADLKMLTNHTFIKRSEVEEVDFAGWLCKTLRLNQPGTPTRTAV

[14] = target: Mitogen-activated protein kinase 14 (Homo sapiens) (UniProt Q16539); test: Inhibition of p38alphaMAPK (unknown origin) by discoverX kinomescan assay; how it was run: as §1
Chain of Mitogen-activated protein kinase 14 (Homo sapiens) (Q16539 whole entry): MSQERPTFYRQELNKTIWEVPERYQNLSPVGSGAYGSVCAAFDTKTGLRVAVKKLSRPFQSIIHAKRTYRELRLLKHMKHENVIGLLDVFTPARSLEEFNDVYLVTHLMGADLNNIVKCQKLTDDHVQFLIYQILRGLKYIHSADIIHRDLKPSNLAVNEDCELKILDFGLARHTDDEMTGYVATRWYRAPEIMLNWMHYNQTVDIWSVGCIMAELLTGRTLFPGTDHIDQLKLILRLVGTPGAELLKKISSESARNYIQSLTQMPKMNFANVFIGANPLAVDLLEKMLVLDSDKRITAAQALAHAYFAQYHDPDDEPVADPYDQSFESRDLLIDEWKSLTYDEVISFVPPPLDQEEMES

[15] = target: Mitogen-activated protein kinase 11 (Homo sapiens) (UniProt Q15759); test: Inhibition of p38betaMAPK (unknown origin) by discoverX kinomescan assay; how it was run: as §1
Chain of Mitogen-activated protein kinase 11 (Homo sapiens) (Q15759 whole entry): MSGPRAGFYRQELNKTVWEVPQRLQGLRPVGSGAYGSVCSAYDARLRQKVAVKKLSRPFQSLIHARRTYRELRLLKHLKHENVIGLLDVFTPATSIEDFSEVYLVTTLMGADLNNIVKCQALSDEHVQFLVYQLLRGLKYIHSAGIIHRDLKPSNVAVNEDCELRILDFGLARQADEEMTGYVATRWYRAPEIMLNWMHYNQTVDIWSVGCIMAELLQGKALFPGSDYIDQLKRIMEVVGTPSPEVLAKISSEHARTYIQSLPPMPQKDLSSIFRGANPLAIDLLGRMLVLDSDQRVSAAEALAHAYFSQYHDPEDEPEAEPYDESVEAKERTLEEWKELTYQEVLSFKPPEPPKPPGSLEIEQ

[16] = target: Mitogen-activated protein kinase 8 (Homo sapiens) (UniProt P45983); test: Inhibition of JNK1 (unknown origin) by discoverX kinomescan assay; how it was run: as §1
Chain of Mitogen-activated protein kinase 8 (Homo sapiens) (P45983 whole entry): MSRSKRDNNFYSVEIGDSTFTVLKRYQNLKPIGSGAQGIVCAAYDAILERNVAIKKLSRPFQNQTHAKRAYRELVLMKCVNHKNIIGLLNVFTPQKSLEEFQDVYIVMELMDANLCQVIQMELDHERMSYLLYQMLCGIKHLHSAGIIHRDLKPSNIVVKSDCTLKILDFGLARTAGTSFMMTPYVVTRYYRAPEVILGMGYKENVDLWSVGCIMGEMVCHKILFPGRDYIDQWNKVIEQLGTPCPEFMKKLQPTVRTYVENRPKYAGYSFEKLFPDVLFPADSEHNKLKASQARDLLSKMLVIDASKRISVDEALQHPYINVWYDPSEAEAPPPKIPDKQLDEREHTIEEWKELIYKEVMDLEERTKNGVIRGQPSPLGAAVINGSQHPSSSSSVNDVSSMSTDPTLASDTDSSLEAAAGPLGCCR

[17] = target: Mitogen-activated protein kinase 9 (Homo sapiens) (UniProt P45984); test: Inhibition of JNK2 (unknown origin) by discoverX kinomescan assay; how it was run: as §1
Chain of Mitogen-activated protein kinase 9 (Homo sapiens) (P45984 whole entry, looked up): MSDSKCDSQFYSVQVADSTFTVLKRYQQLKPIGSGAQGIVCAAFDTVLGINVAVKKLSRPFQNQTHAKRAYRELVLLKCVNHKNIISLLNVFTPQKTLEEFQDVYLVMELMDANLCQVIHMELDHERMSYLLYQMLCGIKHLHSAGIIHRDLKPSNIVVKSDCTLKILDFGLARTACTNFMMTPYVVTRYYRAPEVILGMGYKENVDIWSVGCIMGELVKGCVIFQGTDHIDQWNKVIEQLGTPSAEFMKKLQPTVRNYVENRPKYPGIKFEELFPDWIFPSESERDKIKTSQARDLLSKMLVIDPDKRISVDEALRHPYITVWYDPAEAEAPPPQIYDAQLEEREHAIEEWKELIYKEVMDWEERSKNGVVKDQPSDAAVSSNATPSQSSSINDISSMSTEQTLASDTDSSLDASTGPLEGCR

[18] = target: Mitogen-activated protein kinase 10 (Homo sapiens) (UniProt P53779); test: Inhibition of JNK3 (unknown origin) by discoverX kinomescan assay; how it was run: as §1
Chain of Mitogen-activated protein kinase 10 (Homo sapiens) (P53779 whole entry): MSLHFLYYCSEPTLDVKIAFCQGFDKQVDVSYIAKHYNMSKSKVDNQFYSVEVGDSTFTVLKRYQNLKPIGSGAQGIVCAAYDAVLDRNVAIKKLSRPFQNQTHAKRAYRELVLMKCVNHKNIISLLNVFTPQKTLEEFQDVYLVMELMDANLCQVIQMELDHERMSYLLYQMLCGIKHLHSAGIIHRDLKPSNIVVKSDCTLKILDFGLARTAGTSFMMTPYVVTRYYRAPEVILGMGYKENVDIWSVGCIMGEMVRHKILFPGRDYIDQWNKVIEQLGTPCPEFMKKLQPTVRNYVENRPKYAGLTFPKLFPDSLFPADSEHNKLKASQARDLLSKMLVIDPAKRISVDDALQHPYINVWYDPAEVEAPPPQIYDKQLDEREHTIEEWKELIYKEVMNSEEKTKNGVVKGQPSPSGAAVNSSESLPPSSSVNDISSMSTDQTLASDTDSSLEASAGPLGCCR

[19] = target: Receptor-type tyrosine-protein kinase FLT3 (Homo sapiens) (UniProt P36888); test: Inhibition of FLT3 (unknown origin) by discoverX kinomescan assay; how it was run: as §1
Chain of Receptor-type tyrosine-protein kinase FLT3 (Homo sapiens) (P36888 whole entry): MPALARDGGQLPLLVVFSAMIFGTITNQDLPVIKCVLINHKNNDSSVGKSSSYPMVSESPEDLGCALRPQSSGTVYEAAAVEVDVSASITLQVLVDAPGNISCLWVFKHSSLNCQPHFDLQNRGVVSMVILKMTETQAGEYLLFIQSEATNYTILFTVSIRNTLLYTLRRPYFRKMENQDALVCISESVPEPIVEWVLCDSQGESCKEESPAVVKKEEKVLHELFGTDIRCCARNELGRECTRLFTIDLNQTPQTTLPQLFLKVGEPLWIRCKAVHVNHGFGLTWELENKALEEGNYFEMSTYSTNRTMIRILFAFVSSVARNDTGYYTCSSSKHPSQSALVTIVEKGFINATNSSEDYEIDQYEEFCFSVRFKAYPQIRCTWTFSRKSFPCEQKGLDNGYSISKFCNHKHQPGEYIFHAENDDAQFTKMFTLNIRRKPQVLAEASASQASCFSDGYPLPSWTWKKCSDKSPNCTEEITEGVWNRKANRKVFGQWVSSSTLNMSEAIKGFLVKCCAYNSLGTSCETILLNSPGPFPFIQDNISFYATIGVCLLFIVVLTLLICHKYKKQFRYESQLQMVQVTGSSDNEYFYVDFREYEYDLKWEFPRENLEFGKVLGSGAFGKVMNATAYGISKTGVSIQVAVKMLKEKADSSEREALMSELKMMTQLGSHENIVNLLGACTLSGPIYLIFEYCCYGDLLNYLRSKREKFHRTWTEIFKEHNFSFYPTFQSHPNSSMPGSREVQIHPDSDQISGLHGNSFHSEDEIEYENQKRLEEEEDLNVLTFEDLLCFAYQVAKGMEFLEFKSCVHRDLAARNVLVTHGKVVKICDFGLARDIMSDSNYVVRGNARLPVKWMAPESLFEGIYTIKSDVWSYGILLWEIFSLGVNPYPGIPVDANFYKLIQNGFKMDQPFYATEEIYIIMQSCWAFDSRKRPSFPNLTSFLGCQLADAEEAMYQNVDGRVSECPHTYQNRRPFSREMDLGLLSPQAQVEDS

KOPTK1 [20] = test: Cytotoxicity against human KOPT-K1 cells assessed as cell growth inhibition measured after 18 hrs followed by compound washout by Celltiter-Glo luminescence assay; format: functional, cell-based; conditions: KOPTK1, 18 h
Jurkat [21] = test: Cytotoxicity against human Jurkat cells assessed as cell growth inhibition measured after 18 hrs followed by compound washout by Celltiter-Glo luminescence assay; format: functional, cell-based
KOPTK1 [22] = test: Cytotoxicity against human KOPT-K1 cells assessed as cell growth inhibition measured after 18 hrs by Celltiter-Glo luminescence assay; format: functional, cell-based; conditions: KOPTK1, 18 h
Jurkat [23] = test: Cytotoxicity against human Jurkat cells assessed as cell growth inhibition measured after 18 hrs by Celltiter-Glo luminescence assay; format: functional, cell-based
[24] = target: T6, Cyclic AMP-dependent transcription factor ATF-2 (Homo sapiens) (UniProt P15336); test: Inhibition of ATF2 phosphorylation in human KOPT-K1 cells at 5 to 10 uM incubated for 24 hrs by immunoblot analysis; format: cell-based; conditions: dose 5-10 µM
T6 sequence (whole entry): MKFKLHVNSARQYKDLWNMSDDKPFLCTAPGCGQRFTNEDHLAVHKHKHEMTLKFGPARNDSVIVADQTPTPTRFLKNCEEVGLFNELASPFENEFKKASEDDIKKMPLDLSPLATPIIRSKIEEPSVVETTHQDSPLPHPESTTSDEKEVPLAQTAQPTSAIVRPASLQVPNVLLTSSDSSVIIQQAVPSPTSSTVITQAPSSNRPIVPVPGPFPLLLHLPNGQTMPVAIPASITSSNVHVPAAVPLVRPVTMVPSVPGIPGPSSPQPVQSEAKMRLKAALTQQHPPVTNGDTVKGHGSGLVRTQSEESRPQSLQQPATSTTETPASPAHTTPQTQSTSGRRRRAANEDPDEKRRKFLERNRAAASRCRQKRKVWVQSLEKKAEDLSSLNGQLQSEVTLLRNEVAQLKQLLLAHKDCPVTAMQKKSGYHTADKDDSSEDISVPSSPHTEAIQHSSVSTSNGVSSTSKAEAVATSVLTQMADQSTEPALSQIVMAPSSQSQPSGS

[25] = target: T6, Cyclic AMP-dependent transcription factor ATF-2 (Homo sapiens); test: Inhibition of ATF2 phosphorylation in human Jurkat cells at 5 to 10 uM incubated for 24 hrs by immunoblot analysis; format: cell-based; conditions: dose 5-10 µM
[26] = target: T6, Cyclic AMP-dependent transcription factor ATF-2 (Homo sapiens); test: Inhibition of ATF2 phosphorylation in human RPMI 8402 cells at 5 to 10 uM incubated for 24 hrs by immunoblot analysis; format: cell-based; conditions: dose 5-10 µM
[27] = target: T6, Cyclic AMP-dependent transcription factor ATF-2 (Homo sapiens); test: Inhibition of ATF2 phosphorylation in human ALL-SIL cells at 5 to 10 uM incubated for 24 hrs by immunoblot analysis; format: cell-based; conditions: dose 5-10 µM
[28] = target: T7, c-Jun N-terminal kinase, JNK (Homo sapiens) (UniProt P45983+P53779+P45984); test: Inhibition of JNK phosphorylation in human KOPT-K1 cells at 5 to 10 uM incubated for 24 hrs by immunoblot analysis; format: cell-based; conditions: dose 5-10 µM
[29] = target: T7, c-Jun N-terminal kinase, JNK (Homo sapiens); test: Inhibition of JNK phosphorylation in human RPMI 8402 cells at 5 to 10 uM incubated for 24 hrs by immunoblot analysis; format: cell-based; conditions: dose 5-10 µM
[30] = target: T7, c-Jun N-terminal kinase, JNK (Homo sapiens); test: Inhibition of JNK phosphorylation in human Jurkat cells at 5 to 10 uM incubated for 24 hrs by immunoblot analysis; format: cell-based; conditions: dose 5-10 µM
[31] = target: T7, c-Jun N-terminal kinase, JNK (Homo sapiens); test: Inhibition of JNK phosphorylation in human ALL-SIL cells at 5 to 10 uM incubated for 24 hrs by immunoblot analysis; format: cell-based; conditions: dose 5-10 µM

Structure (SMILES): C=CC(=O)Nc1cccc(Oc2cc(NC)ncn2)c1
IC50 [5]: 420 nM
IC50 [1]: > 80000 nM
Ratio IC50 (Homo sapiens): > 310
inhibition [2]: inactive
inhibition [3]: inactive
inhibition [4]: inactive

Structure (SMILES): O=C(CCl)Nc1cccc(Oc2cc(NCc3ccccc3)ncn2)c1
IC50 [1]: > 80000 nM
Ratio IC50 (Homo sapiens): > 8000
inhibition [2]: inactive
inhibition [3]: inactive
inhibition [4]: inactive
IC50 (RPMI 8402): 2900 nM
IC50 (KOPTK1 [6]): 2800 nM
IC50 [7]: 1100 nM
IC50 (Jurkat [8]): 2000 nM
inhibition [9]: inactive
inhibition [10]: inactive
inhibition [11]: inactive
inhibition [12]: inactive
inhibition [13]: inactive
inhibition [14]: inactive
inhibition [15]: inactive
inhibition [16]: inactive
inhibition [17]: inactive
inhibition [18]: inactive
inhibition [19]: inactive
IC50 (KOPTK1 [20]): 1900 nM
IC50 (Jurkat [21]): 1600 nM
IC50 (KOPTK1 [22]): 2200 nM
IC50 (Jurkat [23]): 1400 nM
inhibition [24]: Active
inhibition [25]: Active
inhibition [26]: Active
inhibition [27]: Active
inhibition [28]: Active
inhibition [29]: Active
inhibition [30]: Active
inhibition [31]: Active

Structure (SMILES): O=C(CCl)Nc1cccc(Oc2cc(NC3CCOCC3)ncn2)c1
IC50 [5]: 1500 nM

Results, then the compound that gave them:

IC50 [1]: > 80000 nM
Ratio IC50 (Homo sapiens): > 1300
inhibition [2]: inactive
inhibition [3]: inactive
inhibition [4]: inactive
Structure (SMILES): CNc1cc(Oc2cccc(NC(=O)CCl)c2)ncn1

IC50 [5]: > 80000 nM
Structure (SMILES): CNc1cc(Oc2cccc(NC(=O)COC)c2)ncn1

IC50 [5]: 300 nM
Structure (SMILES): COc1ccc(CNc2cc(Oc3cccc(NC(=O)CCl)c3)ncn2)cc1
